“Also recorded” adds a separate entry of the source.
What was measured:
YFP-labeled PTHR = YFP-labeled PTHR (UniProt Q03431); assay: FRET or BRET
[1] = biological target: PTHR variant that lacks the N domain and is tagged extracellularly with GFP; assay: FRET or BRET
PTHR (GFP-N-PTHR) = biological target: T1, PTHR (GFP-N-PTHR) (Homo sapiens, UniProt Q03431); type: binding; details: for ligand dissociation after washout: GFP fluorescence recovery after rapid removal of ligand; for decrease in GFP emission: saturating concentration (15 μM), hormone binding to receptor
T1 sequence (Q03431 27-593): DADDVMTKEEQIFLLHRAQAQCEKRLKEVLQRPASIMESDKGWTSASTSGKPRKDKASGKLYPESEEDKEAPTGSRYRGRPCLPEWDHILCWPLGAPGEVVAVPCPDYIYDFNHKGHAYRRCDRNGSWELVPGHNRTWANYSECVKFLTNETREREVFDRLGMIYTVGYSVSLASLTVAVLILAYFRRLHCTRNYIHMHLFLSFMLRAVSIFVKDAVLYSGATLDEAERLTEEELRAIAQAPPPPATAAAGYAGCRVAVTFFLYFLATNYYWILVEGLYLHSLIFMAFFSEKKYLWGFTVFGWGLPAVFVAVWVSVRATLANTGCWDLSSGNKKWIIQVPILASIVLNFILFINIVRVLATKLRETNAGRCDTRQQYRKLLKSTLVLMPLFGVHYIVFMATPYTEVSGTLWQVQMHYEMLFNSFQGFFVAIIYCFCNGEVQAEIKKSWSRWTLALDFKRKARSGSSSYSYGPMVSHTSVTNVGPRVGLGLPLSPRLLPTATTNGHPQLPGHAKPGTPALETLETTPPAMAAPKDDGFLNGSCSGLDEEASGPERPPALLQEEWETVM

Gαs-GFP = assay: Live cell confocal co-localization of ligand with Gαs-GFP; type: cell-based; details: TMR-labeled ligand, after washout
[2] = biological target: T2, PTHR co-expressed with DN-Gs (Homo sapiens, UniProt Q03431); assay: Ligand dissociation by FRET with co-expressed dominant-negative Gαs; type: binding; details: co-expression of DN-Gs
T2 sequence (Q03431 27-593): T1 sequence (Q03431 27-593)

adenylyl cyclases = assay: Co-localization of ligand with BODIPY-Fsk labeled adenylyl cyclases; type: cell-based; details: cells transiently transfected with PTHR
How it was run: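 HEK293 cells transiently transfected with PTHR. Cellular adenylyl cyclases labeled with BODIPY-labeled forskolin, which labels all cells. A TMR-labeled test peptide ligand marks only the PTHR-expressing cells. After ligand binding, the distribution of the BODIPY-Fsk signal is compared with the ligand signal (internalized punctae vs diffuse) by live-cell fluorescence imaging.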

Rab5-GFP = assay: Co-localization of ligand with Rab5-GFP early endosomes; type: cell-based; details: Rab5-GFP-transfected cells
How it was run: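 Live HEK293 cells transfected with Rab5-GFP were imaged at room temperature 48 h post-transfection by spinning-disc confocal microscopy. Cells were washed with HEPES buffer containing 0.1% BSA. TMR-labelled ligand was added and removed by perfusion. Z-stacks were taken at 0.3-μm steps. Co-localization was scored by Pearson's correlation coefficient.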

Rab7-GFP = assay: Co-localization of ligand with Rab7-GFP late endosomes; type: cell-based; details: even after 30 min of incubation
[3] = tested on: early endosomal antigen 1 (EEA-1); assay: Co-localization of ligand with GFP-tagged EEA-1; type: cell-based; details: data not shown
GFP-N-PTHR = assay: Live cell confocal co-localization of ligand with GFP-N-PTHR; type: cell-based; details: TMR-labeled ligand, after washout
PTHR (PTHR-CFP/YFP) = biological target: T3, PTHR (PTHR-CFP/YFP) (Homo sapiens, UniProt Q03431); assay: PTHR activation/deactivation by intramolecular FRET; type: cell-based; details: PTHR-CFP/YFP FRET after washout
T3 sequence (Q03431 27-462 limits assumed): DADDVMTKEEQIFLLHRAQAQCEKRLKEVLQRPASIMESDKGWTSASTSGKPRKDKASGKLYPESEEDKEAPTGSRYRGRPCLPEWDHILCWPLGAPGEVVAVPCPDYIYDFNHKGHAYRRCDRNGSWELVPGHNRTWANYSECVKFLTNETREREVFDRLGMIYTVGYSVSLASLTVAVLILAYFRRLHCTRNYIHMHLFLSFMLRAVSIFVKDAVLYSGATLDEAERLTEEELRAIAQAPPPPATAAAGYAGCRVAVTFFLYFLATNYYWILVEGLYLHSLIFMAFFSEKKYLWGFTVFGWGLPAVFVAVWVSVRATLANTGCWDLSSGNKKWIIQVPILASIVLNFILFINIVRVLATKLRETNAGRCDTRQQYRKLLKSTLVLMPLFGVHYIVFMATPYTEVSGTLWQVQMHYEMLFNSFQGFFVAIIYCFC

[4] = tested on: cAMP via PTHR in HEK293 cells; assay: cAMP accumulation/degradation by FRET sensor Epac-CFP/YFP; type: cell-based; details: PTHrP1–36 100 nM, PTH1–34 text 1−10 nM
[5] = biological target: PTHR N-terminally tagged with green fluorescent protein (UniProt Q03431); assay: FRET or BRET
PTHR = details: membranes, ref [6]; cited from earlier work

What does the source list for “Gs-CFP (Gαs/Gβ1/Gγ2-CFP) (from UniProt P63092 1-394; P62873 1-340; P59768 1-71) (complex; other documents disagree on this pair)”?
tau, PTHR-Gs dissociation (turn off) after washout of PTHrP(1-36) (YFP-labeled PTHR): 48.1 s; tau, PTHR-Gs interaction (switch on) with PTH(1-34) (YFP-labeled PTHR): 0.96 s; tau, PTHR-Gs interaction (switch on) with PTHrP(1-36) (YFP-labeled PTHR): 1.58 s

For “M-PTH(1-14) labelled with tetramethylrhodamine (peptide)”, which tau, dissociation (single step) [1] is on record?
The tau, dissociation (single step) was 15.8 s.

Which results are given for “PTH1–34-TMR: PTH ligand tagged at Lys13 with tetramethylrhodamine”?
ligand dissociation after washout (PTHR (GFP-N-PTHR)): most of the ligand remaining bound to the receptor after washout; decrease in GFP emission (PTHR (GFP-N-PTHR)): ~ 20%; co-localization with Gαs-GFP (Gαs-GFP): strong co-localization with both GFP-N-PTHR and Gas-GFP; also recorded: persisted over a period of 30 min in endosomes but not at the cell surface; effect of DN-Gs on ligand release [2]: no effect; BODIPY-Fsk (adenylyl cyclase) distribution/co-localization with ligand (adenylyl cyclases): strongly co-localized with the ligand as internalized punctae; co-localization with Rab5-labeled endosomes (Rab5-GFP): all of the internalized PTH1–34-TMR co-localized with Rab5-labeled endosomes; co-localization with Rab7-GFP (Rab7-GFP): No co-localization; co-localization with EEA-1-GFP [3]: also co-localized with the early endosomal antigen 1 (EEA-1); co-localization with GFP-N-PTHR (GFP-N-PTHR): strong co-localization with both GFP-N-PTHR and Gas-GFP; also recorded: little or no TMR fluorescence from PTH1–34-TMR was detected at the cell surface; also recorded: remained closely associated during receptor internalization

With PTH1–84: PTH is represented by PTH1–84 as the substance, how does the “persistence of active receptor state after ligand removal” value (PTHR (PTHR-CFP/YFP)) read?
The value was “stable active state that persisted well after removal of ligand”.

What about the “Epac-FRET (cAMP) signal after ligand washout” value [4] of the same substance?
The value was “remained fully stable after washout”.

With “PTH(1-34) tagged at Lys13 with tetramethylrhodamine (peptide)” as the substance, how does the koff, fast step (intercept) [5] read?
The koff, fast step (intercept) was 0.46 s⁻¹.

And the tau fast, dissociation (turn off) [5]?
The tau fast, dissociation (turn off) was 1.5 s.

What about the tau slow, association (switch on) [5] of the same substance?
The tau slow, association (switch on) was 1.15 s.

What does the source list for PTHrP1–36-TMR: TMR-labeled PTHrP1–36?
ligand dissociation after washout (PTHR (GFP-N-PTHR)): complete dissociation of the ligand from the receptor; decrease in GFP emission (PTHR (GFP-N-PTHR)): ~ 20%; co-localization with Gαs-GFP (Gαs-GFP): did not co-localize with either GFP-N-PTHR or Gαs-GFP; also recorded: only ligand-containing vesicles are observed; BODIPY-Fsk (adenylyl cyclase) distribution/co-localization with ligand (adenylyl cyclases): the labeled forskolin remained diffuse; co-localization with GFP-N-PTHR (GFP-N-PTHR): did not co-localize with either GFP-N-PTHR or Gαs-GFP; also recorded: alone is detected as small puntae at internalized sites

Which “stability of radioligand binding with GTPγS” value (PTHR) does the source give for ^125I-PTH1–34: radioligand of PTH1–34 here?
Its value is “remains mostly stable in the presence of GTPγS”.

Which “stability of radioligand binding with GTPγS” value (PTHR) does the source give for “^125I-PTHrP1–36: radioligand of PTHrP1–36” here?
The value was “mostly destabilized by GTPγS”.
